Measured values: ChEMBL document CHEMBL1153551, “Resveratrol modulates phagocytosis of bacteria through an NF-kappaB-dependent gene program” (Antimicrob Agents Chemother, 2008)
Calls of active or inactive are those of the source.

What was measured:
THP-1 [1] = experiment: Inhibition of FSL1-induced upregulation of DC-SIGN mRNA expression in human THP1 cells at 100 uM after 1 hr by RT-PCR; format: functional, cell-based
Summary of the method: (§1)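 Serum-free THP-1 cells primed 24 h with 100 nM FSL-1 were given 100 μM resveratrol or 0.1% DMSO for 1 h. Total RNA from 5 × 10⁶ cells was reverse-transcribed with oligo(dT) and PCR-amplified for MSR1, CD36, DC-SIGN and Dectin-1 (30 cycles) with β-actin as reference (25 cycles). Products were resolved on 3% agarose with ethidium bromide.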

RAW264.7 [2] = experiment: Inhibition of phagocytosis of FITC-conjugated Staphylococcus aureus 209P in mouse RAW264.7 cells using trypan blue staining after 80 mins by flow cytometry; format: functional, cell-based
THP-1 [3] = experiment: Inhibition of FSL1-induced upregulation of dectin-1 mRNA expression in human THP1 cells at 100 uM after 1 hr by RT-PCR; format: functional, cell-based; summary of the method: as §1
RAW264.7 [4] = experiment: Inhibition of phagocytosis of FITC-conjugated Staphylococcus aureus 209P in mouse RAW264.7 cells using trypan blue staining after 60 mins by flow cytometry; format: functional, cell-based
RAW264.7 [5] = experiment: Inhibition of heat killed Staphylococcus aureus 209P-induced TNF alpha production in mouse RAW264.7 cells at 1 to 100 uM after 6 hrs by ELISA; format: functional, cell-based
Summary of the method: (§2)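 THP-1 or RAW264.7 cells (1 × 10⁶/well, 16 h) were washed and pretreated 1 h with resveratrol. Serum-free stimulation with heat-killed E. coli or S. aureus at 1:100 followed for 0, 2, 4 or 6 h. TNF-α in supernatants (400 × g spin) was measured by ELISA: human kit for THP-1, mouse kit for RAW264.7. Triplicates.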

THP-1 [6] = experiment: Inhibition of heat killed Escherichia coli K12-induced TNF alpha production in human THP1 cells at 1 to 100 uM after 6 hrs by ELISA; format: functional, cell-based; summary of the method: as §2
HEK293 [7] = experiment: Inhibition of heat killed Staphylococcus aureus 209P-induced nuclear translocation of p65 element of NF-kappaB in HEK293 cells expressing TLR2 at 100 uM pretreated for 1 hr before 6 hrs heat killed bacterial stimulation by immunostaining method; format: cell-based; conditions: Homo sapiens
Summary of the method: (§3)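 293/TLR2 cells on poly-L-lysine coverslips were given 100 μM resveratrol or 0.1% DMSO for 1 h, then heat-killed E. coli or S. aureus (1:100) for 6 h. Cells were fixed in methanol at −20°C for 5 min and stained with rabbit anti-p65 pAb (1 μg/ml, 45 min RT), then Alexa 594 anti-rabbit IgG. Nuclear p65 was viewed by confocal microscopy.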

THP-1 [8] = experiment: Inhibition of FSL-1-induced increase in phagocytosis of FITC-conjugated Escherichia coli K12 in human THP1 cells assessed as reduction in number of cells phagocytosing bacteria per cell after 1 hr by CLSM; format: functional, cell-based
Summary of the method: (§4)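 THP-1 cells (1 × 10⁶/ml) were held 24 h with or without 100 nM FSL-1, washed, then given 100 μM resveratrol or 0.1% DMSO for 1 h. Heat-killed FITC-E. coli (1:100) was added for 1 h, cells were stained with concanavalin A, fixed in 3% paraformaldehyde and imaged by confocal microscopy. Readouts: particles per cell among 3,500 cells; % cells with bacteria per field (>100 cells), 25 fields.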

HEK293 [9] = experiment: Inhibition of phagocytosis of heat killed FITC-conjugated Staphylococcus aureus 209P in HEK293 at 100 uM after 1 hr; format: functional, cell-based; conditions: Homo sapiens
Summary of the method: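 293/DC-SIGN cells (5 × 10⁵/ml) were plated the day before, washed and treated 1 h with resveratrol. Heat-killed FITC-E. coli or S. aureus were added for 1 h at various cell:bacterium ratios. Trypan blue (0.2%) quenched surface fluorescence and 1% paraformaldehyde fixed the cells. Flow cytometry MFI, triplicates.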

HEK293 [10] = experiment: Inhibition of heat killed Escherichia coli K12-induced nuclear translocation of p65 element of NF-kappaB in HEK293 cells expressing TLR2 at 100 uM pretreated for 1 hr before 6 hrs heat killed bacterial stimulation by immunostaining method; format: cell-based; conditions: Homo sapiens; summary of the method: as §3
RAW264.7 [11] = experiment: Inhibition of phagocytosis of FITC-conjugated Escherichia coli K12 in mouse RAW264.7 cells using trypan blue staining after 20 mins by flow cytometry; format: functional, cell-based
Summary of the method: (§5)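 Serum-free THP-1 or RAW264.7 cells were treated 1 h with resveratrol, then incubated 0, 20, 40, 60 or 80 min with heat-killed FITC-E. coli at 1:100 cell:bacterium. Outer fluorescence was quenched with 0.2% trypan blue and cells fixed in 1% paraformaldehyde. Internalized fluorescence was read as flow cytometry MFI; mean and SD of triplicates.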

THP-1 [12] = experiment: Inhibition of phagocytosis of FITC-conjugated Staphylococcus aureus 209P in human THP1 cells using trypan blue staining after 80 mins by flow cytometry; format: functional, cell-based
RAW264.7 [13] = experiment: Inhibition of phagocytosis of FITC-conjugated Escherichia coli K12 in mouse RAW264.7 cells using trypan blue staining after 80 mins by flow cytometry; format: functional, cell-based; summary of the method: as §5
THP-1 [14] = experiment: Inhibition of phagocytosis of FITC-conjugated Staphylococcus aureus 209P in human THP1 cells assessed as reduction in ratio of number of bacterial cells to phagocytes using trypan blue staining by flow cytometry; format: functional, cell-based
Summary of the method: (§6)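 THP-1 or RAW264.7 cells received resveratrol for 1 h serum-free, then a range of doses of heat-killed FITC-E. coli or FITC-S. aureus. Trypan blue (0.2%) quenched bound bacteria and 1% paraformaldehyde fixed the cells. Flow cytometry MFI of internalized bacteria was plotted against bacterial dose; triplicates.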

RAW264.7 [15] = experiment: Inhibition of phagocytosis of FITC-conjugated Escherichia coli K12 in mouse RAW264.7 cells using trypan blue staining after 60 mins by flow cytometry; format: functional, cell-based; summary of the method: as §5
THP-1 [16] = experiment: Inhibition of phagocytosis of FITC-conjugated Escherichia coli K12 in human THP1 cells using trypan blue staining after 60 mins by flow cytometry; format: functional, cell-based; summary of the method: as §5
RAW264.7 [17] = experiment: Inhibition of phagocytosis of FITC-conjugated Escherichia coli K12 in mouse RAW264.7 cells assessed as reduction in ratio of number of bacterial cells to phagocytes using trypan blue staining by flow cytometry; format: functional, cell-based; summary of the method: as §6
HEK293 [18] = experiment: Inhibition of FSL1-induced NF-kappaB activation in HEK293 cells expressing TLR2 pretreated for 1 hr before 6 hrs-FSL1 stimulation by luciferase reporter gene assay; format: cell-based; conditions: Homo sapiens
Summary of the method: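 293/TLR2 cells (1 × 10⁵/well) were transfected with 50 ng pNF-κB-Luc, 5 ng pRL-TK and 445 ng pcDNA3. After 24 h they were pretreated 1 h with resveratrol, then stimulated 6 h serum-free with FSL-1 (1, 10, 100 nM) or heat-killed E. coli or S. aureus (1:1, 1:10, 1:100). Dual luciferase readout, triplicates.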

RAW264.7 [19] = experiment: Inhibition of FSL-1-induced increase in phagocytosis of FITC-conjugated Staphylococcus aureus 209P in mouse RAW264.7 cells using trypan blue staining after 20 mins by flow cytometry; format: functional, cell-based
Summary of the method: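 THP-1 or RAW264.7 cells (1 × 10⁶/ml) were pretreated 24 h with FSL-1 (0, 1, 10, 100 nM), washed, then given resveratrol (10, 50, 100 μM) for 1 h serum-free. Heat-killed FITC-E. coli (1:10) or FITC-S. aureus (1:100) followed. Surface fluorescence was quenched with 0.2% trypan blue and cells fixed in 1% paraformaldehyde. Flow cytometry mean fluorescence intensity, triplicates.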

THP-1 [20] = experiment: Inhibition of FSL-1-induced increase in phagocytosis of FITC-conjugated Escherichia coli K12 in human THP1 cells assessed as reduction in number of phagocytosing bacteria to total number of cells after 1 hr by CLSM; format: functional, cell-based; summary of the method: as §4
RAW264.7 [21] = experiment: Inhibition of phagocytosis of FITC-conjugated Staphylococcus aureus 209P in mouse RAW264.7 cells using trypan blue staining after 40 mins by flow cytometry; format: functional, cell-based

Measured: Activity

Oc1ccc(/C=C/c2cc(O)cc(O)c2)cc1
active: THP-1 [1] | RAW264.7 [2] Dose-dependent effect | THP-1 [3] | RAW264.7 [4] Dose-dependent effect | RAW264.7 [5] | THP-1 [6] | HEK293 [7] | THP-1 [8] | HEK293 [9] Dose-dependent effect | HEK293 [10] | RAW264.7 [11] Dose-dependent effect | THP-1 [12] Dose-dependent effect | RAW264.7 [13] Dose-dependent effect | THP-1 [14] | RAW264.7 [15] Dose-dependent effect | THP-1 [16] Dose-dependent effect | RAW264.7 [17] | HEK293 [18] Dose-dependent effect | RAW264.7 [19] Dose-dependent effect | THP-1 [20] | RAW264.7 [21] Dose-dependent effect
